Sampled rows, rich in hits. Any-hit rate of the full collection: about 2.1%.
TbHK1 inh = T. brucei hexokinase 1 inhibition; hit rate 0.11% among 220,000; recombinant TbHK1, G6PDH-coupled NADH A340; inhibition, % at 10 µM;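 active means inhibition of 50% or more in the single-dose primary screen; inactive means inhibition below 50%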
Runt-SMMHC FRET = inhibitors of human RUNX1 Runt domain binding to CBFb-SMMHC. Cerulean-Runt/Venus-CBFb-SMMHC FRET ratio 530/480, 1 h. AID 1434. Q01196+Q13951. inhibition, % at 20 µM. hit rate 0.74% among 220,000;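 active means mean inhibition across duplicate retests at 20 µM reaching about 50%, limit read from the data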;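 further: inhibitors lower the FRET ratio by blocking Runt binding to CBFb-SMMHC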
Target sequence (Q01196 whole entry, looked up, the tested form may be a part): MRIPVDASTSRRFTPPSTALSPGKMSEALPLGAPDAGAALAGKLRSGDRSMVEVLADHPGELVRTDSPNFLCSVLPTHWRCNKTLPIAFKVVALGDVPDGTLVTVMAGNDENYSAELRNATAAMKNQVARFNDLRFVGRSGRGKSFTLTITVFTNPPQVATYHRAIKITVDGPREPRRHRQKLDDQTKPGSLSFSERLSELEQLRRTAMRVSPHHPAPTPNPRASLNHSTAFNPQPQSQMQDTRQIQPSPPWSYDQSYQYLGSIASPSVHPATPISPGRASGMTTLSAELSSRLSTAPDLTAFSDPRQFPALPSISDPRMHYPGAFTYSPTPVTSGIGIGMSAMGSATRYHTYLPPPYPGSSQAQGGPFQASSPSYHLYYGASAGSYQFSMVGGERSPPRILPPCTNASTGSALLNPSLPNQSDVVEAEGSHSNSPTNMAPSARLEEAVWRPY
Target sequence (Q13951 whole entry, looked up, the tested form may be a part): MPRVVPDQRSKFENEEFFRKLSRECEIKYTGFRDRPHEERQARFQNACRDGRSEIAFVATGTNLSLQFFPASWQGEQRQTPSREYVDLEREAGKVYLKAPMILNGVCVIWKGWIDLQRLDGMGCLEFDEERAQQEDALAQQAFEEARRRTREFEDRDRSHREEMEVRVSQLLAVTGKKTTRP
p97 ATPase inh = inhibitors of human p97 ATPase | inhibition, % at 8 µM | recombinant p97 ATPase, Kinase-Glo ATP luminescence, 3 h | P55072 | hit rate 0.42% among 220,000; in the data active means inhibition above about 15%
Hck Nef HTS = human Hck-Nef kinase inhibition. Recombinant Hck-YEEI plus Nef, Z-Lyte FRET kinase assay. inhibition, % at 20 µM. hit rate 0.68% among 220,000;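 active means Hck-Nef kinase inhibition above about 50%, limit read from the data; inactive means inhibition below that limit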
RanGTP-Impb inh = inhibitors of RanGTP-importin-beta interaction, primary screen, biochemical, FRET, CFP-Ran, YFP-importin-beta, homogeneous; cell-free CFP-Ran/YFP-importin-beta FRET ratio; inhibition, % (concentration not given with the values); hit rate 1.1% among 300,000;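 active means more than half of the replicate wells show a fall in the fluorescence ratio signal beyond about 16%, limit read from the data, passing the limit was not always enough; inconclusive means exactly half of the replicate wells pass the set limit; inactive means fewer than half of replicates pass the limit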
Runt-CBFb FRET = blocks binding of human RUNX1 Runt domain to CBFb; Cerulean-Runt/Venus-CBFb FRET ratio 530/480, 1 h; inhibition, % at 20 µM; AID 1496; hit rate 0.46% among 220,000;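 active means inhibition over about 50% at 20 µM in the single-dose screen, limit read from the data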
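Measured by: fluorescence energy transfer, 422 nm excitation, 530/480 nm emission; Assay system: Cerulean-Runt domain; Medium: Tris pH 7.5 buffer with BSA; Measure: loss of energy transfer signal; Controls: 5 µM unlabeled CBFb as full-inhibition high control; Incubation: protein complex preformed 1 h, compound exposure 1 h, room temperature, dark.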
Numbers stand for hits; . = inactive; ? = inconclusive; / = no result given; + = active, no number.

SMILES	TbHK1 inh	Runt-SMMHC FRET	p97 ATPase inh	Hck Nef HTS	RanGTP-Impb inh	Runt-CBFb FRET
Cc1cccn2c(=O)c(/C=C(\C#N)S(=O)(=O)c3ccccc3)c(N3CCCCC3)nc12	.	.	.	.	.	.
O=C(O)C1CCCCC1C(=O)Nc1cc(Cl)ccc1Cl (stereo unspecified)	.	.	.	.	.	.
O=C(Nc1ccc(Cc2ccncc2)cc1)c1cccc([N+](=O)[O-])c1	.	.	.	.	.	.
CCN1C=CC2=C(C#N)C(N)C(C#N)(C#N)C(c3ccccc3C(F)(F)F)C2C1 (stereo unspecified)	.	83	.	.	58	76
N=c1c(C(=O)NC2CCCCC2)cc2c(=O)n3ccccc3nc2n1Cc1cccnc1	/	/	/	/	+	/
CCNC(=S)N/N=C/c1ccc(OCC(=O)Nc2ccc(OC)cc2)c(OC)c1	.	.	.	.	.	.
O=C(c1ccc(COc2ccc(F)cc2)o1)n1cccn1	.	.	.	.	.	.
N#C/C(=C\c1ccc(N2CCOCC2)o1)C(=O)NCCc1ccccc1	.	93.7	.	.	53.4	.
N#CC1=C(N)Oc2cc(N)ccc2C1c1ccccc1F (stereo unspecified)	/	/	/	/	121	/
Cc1ccc(-c2cc(-c3ccc(Cl)cc3)c(C#N)c(N)n2)o1	.	.	.	.	16	.
CCCCNC(=O)CCC(=O)Nc1ccc2nc(N3CCCCC3)cc(C)c2c1	.	.	.	69.1	.	.
CN1/C(=C\C=C(/C#N)C(=O)Nc2ccccc2F)C(C)(C)c2ccccc21	.	58.5	.	.	122.3	.
O=C(CC1S/C(=N/N=C/c2ccco2)NC1=O)Nc1ccccc1 (stereo unspecified)	.	.	.	.	139	.
NC(=O)C1CCN(S(=O)(=O)c2ccccc2[N+](=O)[O-])CC1	/	/	/	/	.	/
CC(=O)Nc1ccc(S(=O)(=O)NC(C(=O)O)C2=CCC=CC2)cc1 (stereo unspecified)	.	.	.	.	.	.
Cc1cc(C)cc(NC(=O)CSc2nc(=O)n3cc(C)ccc3n2)c1	/	/	/	/	.	/
CCCCn1c2nc3ccccc3nc2c2c(=N)oc(C)nc21	/	78.9	/	/	/	.
O=C(O)c1ccccc1C(=O)N(c1ccccc1)c1ccccc1	/	/	/	/	31	/
COc1ccc(-c2ccc(-c3noc(C)n3)c(OC)n2)cc1	.	.	.	.	.	.
CC(=O)N1CCc2c(sc(NC(=O)C3CC3)c2-c2nc3ccccc3s2)C1	.	.	.	.	24	.
CCOc1cc(Br)c(Br)c(C=Nc2ccc(NC(C)=O)cc2)c1O	.	.	.	63	.	.
COC(=O)C1=CNC=C(C(=O)OC)C1c1cccc(OC)c1	.	100	.	.	.	.
COc1ccccc1N1CCN(C2CCCN(Cc3ccccc3OCCO)C2)CC1 (stereo unspecified)	/	/	/	/	.	/
N#Cc1nc(/C=C/c2ccccc2)oc1NCCCN1CCOCC1	.	.	.	53.9	.	.
O=c1ccc2cc(O)c(O)cc2o1	.	72.6	.	.	80.7	.
SMILES	TbHK1 inh	Runt-SMMHC FRET	p97 ATPase inh	Hck Nef HTS	RanGTP-Impb inh	Runt-CBFb FRET
NS(=O)(=O)c1ccc(N2N=C(c3ccccc3)CC2c2ccc(F)cc2)cc1 (stereo unspecified)	.	.	.	60.1	.	.
Cc1cccn2c(=O)c3cc(C(=O)NCCN4CCOCC4)n(C)c3nc12	/	/	/	/	.	/
COc1cc(NS(=O)(=O)c2ccc(C)cc2)c2ncccc2c1	.	.	.	.	.	.
COc1ccc(-c2ccc(-c3noc(-c4cccc(OC)c4)n3)c(OC)n2)cc1	.	.	.	.	.	.
COCCCNC(=O)c1cn(-c2cccc(OC)c2)c(=O)c2ccccc12	/	/	/	/	.	/
CCCCn1c(=NC(=O)c2ccc3c(c2)OCO3)c(C#N)cc2c(=O)n3cccc(C)c3nc21	.	.	.	.	/	56
COc1ccc(-c2ccc(-c3noc(-c4ccc(OC)c(OC)c4)n3)c(OC)n2)cc1	/	.	/	/	/	.
Cc1cc(/C=C(\C#N)C(=O)N2CCOCC2)c(C)n1C1CCCC1	.	.	.	.	.	.
CCOC(=O)C1=C(O)/C(=C/c2ccc(C)o2)SC1=NC(=O)c1ccccc1C	.	/	.	55	/	/
O=C(COC(=O)c1cccc(NS(=O)(=O)c2ccc(F)c(F)c2)c1)NC(=O)NC1CCCCC1	.	.	.	.	.	.
CCOc1ccc(NC(=O)c2ccc(NC(=S)NC3CC3)cc2)cc1	.	.	.	.	.	.
O=S(=O)(c1ccc2c(c1)OCCO2)N1CCC(O)(c2ccc(Cl)cc2)CC1	.	.	.	.	.	.
Cc1cccn2c(=O)c3cc(C(=O)NCCN4CCOCC4)c(=N)n(Cc4ccc(F)cc4)c3nc12	/	/	/	/	161.9	/
COc1ccccc1OCC(=O)OC/C(O)=C(\C#N)c1nc2ccccc2[nH]1	.	.	.	.	.	.
CN1CCc2c(sc3c2C(=O)NC(/C=C/c2ccco2)N3)C1 (stereo unspecified)	.	/	.	.	78	/
Cc1cc(C)c2c(=O)n(CC(=O)N3CCC(Cc4ccccc4)CC3)sc2n1	.	50	.	.	.	.
COC(=O)Cc1cc(=O)oc2cc(O)ccc12	.	92	.	102	69	80
COc1cc([C@@H]2[C@H]3CNCC=C3C(C#N)=C(N)C2(C#N)C#N)ccc1OC(C)C	.	.	.	.	62.7	.
N=c1c(C(=O)NCc2ccc(F)cc2)cc2c(=O)n3ccccc3nc2n1Cc1cccnc1	.	59.0	.	.	180.6	.
CCOC(=S)SCc1cn2ccccc2n1	.	.	.	.	.	/
O=C(COc1coc(CN2CCN(c3ccccc3)CC2)cc1=O)NC1CCCC1	/	/	/	/	.	/
Oc1oc(-c2ccccc2)nc1C=Nc1cccc2ccccc12	.	.	.	.	27.3	.
O=S(=O)(c1ccc2c(c1)OCCO2)N1CCN(Cc2ccc3c(c2)OCO3)CC1	.	.	.	.	.	.
CCN(CC)S(=O)(=O)c1cccc(C(=O)/C=C2/N(C)c3ccccc3C2(C)C)c1	.	.	.	.	27.3	.
CCOc1ccccc1OCC(=O)OCC(=O)c1c(C)[nH]c2ccccc12	/	/	/	/	.	/
O=C(c1ccc(C(F)(F)F)cc1)C1CCCN(C(=O)CCN2CCCO2)C1 (stereo unspecified)	.	.	.	.	.	.
COc1ccc(NC(=O)/C(Cl)=C(/Cl)S(=O)(=O)Cc2ccccc2)cn1	.	.	.	.	.	.
O=C1/C(=C\c2ccco2)NC(=S)N1c1ccccc1	.	.	.	53	.	.
Fc1ccc(C2CC(c3cccs3)=NN2c2ccccc2)cc1 (stereo unspecified)	.	79	.	.	.	.

Bioassay records deposited in PubChem BioAssay by several laboratories.
